Measurements published in ChEMBL document CHEMBL2385079, “Design, synthesis and pharmacological characterization of analogs of 2-aminoethyl diphenylborinate (2-APB), a known store-operated calcium channel blocker, for inhibition of TRPV6-mediated calcium transport” (Bioorg Med Chem, 2013).
Activity calls are given as the source filed them. No cut-off for these calls is given here.

Assays:
[1] = target: T1, ORAI 1/2/3 (Homo sapiens, UniProt Q96D31+Q96SN7+Q9BRQ5); test: Inhibition of ORAl1/2/3 in HEK293 cells assessed as inhibition of Ca2+ influx after 10 mins by FLIPR assay in presence of thapsigargin; type: cell-based
Procedure, shortened: (§1)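 Untransfected HEK293 cells plated at 40,000 cells/well, used after 36 h and loaded 1 h at 37 °C with Calcium-5 dye in nominally Ca2+-free modified Krebs buffer (117 mM NaCl, 4.8 mM KCl, 1 mM MgCl2, 10 mM HEPES). After a 50 s baseline, compound is added together with 1 µM thapsigargin for 10 min. Ca2+ or Cd2+ is then added, and the rate of fluorescence rise is read by FLIPR Tetra (ex 470–495, em 515–575 nm). IC50 is the mean of six experiments.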

[2] = target: T2, Transient receptor potential cation channel subfamily V member 6 (Homo sapiens, UniProt Q9H1D0); test: Inhibition of human TRPV6 transfected in HEK293 cells assessed as inhibition of Cd2+ influx after 5 mins by FLIPR assay; type: cell-based
T2 sequence (Q9H1D0 whole entry): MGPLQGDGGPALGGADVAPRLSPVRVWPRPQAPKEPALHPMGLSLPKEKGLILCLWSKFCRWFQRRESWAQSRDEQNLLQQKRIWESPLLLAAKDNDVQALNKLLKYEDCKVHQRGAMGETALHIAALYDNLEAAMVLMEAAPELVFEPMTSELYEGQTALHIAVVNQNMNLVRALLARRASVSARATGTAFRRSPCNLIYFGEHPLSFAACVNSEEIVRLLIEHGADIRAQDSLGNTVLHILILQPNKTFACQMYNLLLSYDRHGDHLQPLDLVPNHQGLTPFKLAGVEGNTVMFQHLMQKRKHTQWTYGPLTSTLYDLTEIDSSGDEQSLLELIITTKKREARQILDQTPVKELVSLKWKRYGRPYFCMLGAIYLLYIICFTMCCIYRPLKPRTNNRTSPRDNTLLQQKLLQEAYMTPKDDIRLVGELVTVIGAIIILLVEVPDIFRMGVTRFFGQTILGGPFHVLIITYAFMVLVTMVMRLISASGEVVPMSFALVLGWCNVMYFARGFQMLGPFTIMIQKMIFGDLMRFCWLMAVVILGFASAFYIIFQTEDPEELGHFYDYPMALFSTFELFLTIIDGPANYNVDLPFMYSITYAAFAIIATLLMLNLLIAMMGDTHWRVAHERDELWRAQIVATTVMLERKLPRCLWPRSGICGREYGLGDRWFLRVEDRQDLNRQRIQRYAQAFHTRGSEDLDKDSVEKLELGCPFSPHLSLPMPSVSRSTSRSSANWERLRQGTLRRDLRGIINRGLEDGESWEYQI
Procedure, shortened: (§2)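 HEK293 clone stably expressing RFP-tagged hTRPV6, made by Lipofectamine transfection, G418 selection and picking of red-fluorescent single-cell colonies. Cells plated at 40,000/well and used after 36 h, then loaded 1 h at 37 °C with Calcium-5 in nominally Ca2+-free Krebs buffer. After a 50 s baseline, compound is given for 5 min. Then 2 mM CaCl2 or 50 µM CdCl2 is added, and the initial rate of fluorescence increase is read by FLIPR Tetra. IC50 is the average of six independent experiments.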

[3] = target: T2, Transient receptor potential cation channel subfamily V member 6; test: Inhibition of human TRPV6 transfected in HEK293 cells assessed as inhibition of Ca2+ influx after 5 mins by FLIPR assay; type: cell-based; procedure, shortened: as §2
[4] = target: T1, ORAI 1/2/3; test: Inhibition of ORAl1/2/3 in HEK293 cells assessed as inhibition of Cd2+ influx after 10 mins by FLIPR assay in presence of thapsigargin; type: cell-based; procedure, shortened: as §1
[5] = target: T1, ORAI 1/2/3; test: Inhibition of ORAl1/2/3 in HEK293 cells assessed as inhibition of Cd2+ influx up to 500 uM after 10 mins by FLIPR assay in presence of thapsigargin; type: cell-based; procedure, shortened: as §1
[6] = target: T1, ORAI 1/2/3; test: Inhibition of ORAl1/2/3 in HEK293 cells assessed as inhibition of Ca2+ influx up to 500 uM after 10 mins by FLIPR assay in presence of thapsigargin; type: cell-based; procedure, shortened: as §1
[7] = target: T3, Transient receptor potential cation channel subfamily V member 6 (Homo sapiens) (UniProt Q9H1D0); test: Inhibition of human TRPV6 transfected in HEK293 cells assessed as inhibition of Cd2+ influx up to 500 uM after 5 mins by FLIPR assay; type: cell-based; procedure, shortened: as §2
T3 sequence (whole entry): T2 sequence (Q9H1D0 whole entry)

[8] = target: T3, Transient receptor potential cation channel subfamily V member 6 (Homo sapiens); test: Inhibition of human TRPV6 transfected in HEK293 cells assessed as inhibition of Ca2+ influx up to 500 uM after 5 mins by FLIPR assay; type: cell-based; procedure, shortened: as §2
[9] = target: T3, Transient receptor potential cation channel subfamily V member 6 (Homo sapiens); test: Ratio of 2-APB IC50 to compound IC50 for human TRPV6
[10] = target: T2, Transient receptor potential cation channel subfamily V member 6; test: Inhibition of human TRPV6 transfected in HEK293 cells; type: cell-based; procedure, shortened: as §2
[11] = Stability of the compound in CHCl3 by NMR analysis; type: physicochemical
[12] = test system: HEK293; test: Selectivity ratio of IC50 for ORAl1/2/3 in HEK293 cells to IC50 for human TRPV6 transfected in HEK293 cells; type: cell-based

| Compound | IC50 [1] [µM] | IC50 [2] [µM] | IC50 [3] [µM] | IC50 [4] [µM] | other results |
| --- | --- | --- | --- | --- | --- |
| CCCCc1ccc([B-]2(c3ccccc3)[NH2+]CCO2)cc1 (stereo unspecified) | 3.5 | 12.1 | 14.3 | 2.4 | – |
| Fc1ccc([B-]2(c3ccccc3)[NH2+]CCO2)cc1 (stereo unspecified) | 9.3 | 33.6 | 18.8 | 9.8 | – |
| OB(c1ccccc1)c1ccc(Cl)cc1 | 21.8 | 12 | 9.7 | 6.4 | – |
| OB(O)c1ccccc1 | – | – | – | – | inhibition [5]: inactive; inhibition [6]: inactive; inhibition [7]: inactive; inhibition [8]: inactive |
| c1ccc(B(OB(c2ccccc2)c2ccccc2)c2ccccc2)cc1 | 11.4 | 17.7 | 19.2 | 13.4 | – |
| Cc1ccc(B(O)c2ccc(C)cc2)cc1 | 23 | 29 | 18.6 | 25.9 | – |
| c1ccc([B-]2(c3ccccc3)[NH2+]CCCO2)cc1 | 7.9 | 28.1 | 16.2 | 8.2 | – |
| FC(F)(F)c1ccc([B-]2(c3ccc(C(F)(F)F)cc3)[NH2+]CCO2)cc1 | 2.1 | 13.7 | 16.3 | 3.2 | – |
| CN(C)CCOC(c1ccccc1)c1ccccc1 [DIPHENHYDRAMINE] | > 500 | – | – | > 500 | inhibition [7]: inactive; inhibition [8]: inactive |
| Brc1ccc([B-]2(c3ccccc3)[NH2+]CCO2)cc1 (stereo unspecified) | 3.4 | 9.8 | 13.2 | 4.9 | – |
| c1ccc(-c2ccc([B-]3(c4ccccc4)[NH2+]CCO3)cc2)cc1 (stereo unspecified) | 13.4 | 51.3 | 72.3 | 7.7 | – |
| OB(c1ccc(C(F)(F)F)cc1)c1ccc(C(F)(F)F)cc1 | 7.6 | 11.2 | 10.8 | 9.5 | – |
| Ic1ccc([B-]2(c3ccccc3)[NH2+]CCO2)cc1 (stereo unspecified) | 2.8 | 5.2 | 5.4 | 7.2 | Ratio IC50 [9]: 4 |
| OB1c2ccccc2CCc2ccccc21 | 33.3 | > 500 | > 500 | 36.4 | – |
| c1ccc([B-]2(c3ccccc3)[NH2+]CCS2)cc1 | 51.8 | 93.5 | 127 | 44.6 | – |
| OC(c1ccccc1)c1ccccc1 [DIPHENYLMETHANOL] | > 500 | – | – | > 500 | inhibition [7]: inactive; inhibition [8]: inactive |
| c1ccc([B-]2(c3ccccc3)OCc3cccc[n+]32)cc1 | 10.7 | 41.5 | 34.9 | 10.2 | – |
| OB(c1ccc(F)cc1)c1ccc(F)cc1 | 26.6 | 61.6 | 37.1 | 17.1 | – |
| c1ccc([B-]2(c3ccccc3)OCC[N+]23CCNCC3)cc1 | 6 | 24.3 | 15 | 2.2 | – |
| CB(O)O [METHANE BORONIC ACID] | > 500 | – | – | > 500 | inhibition [7]: inactive; inhibition [8]: inactive |
| c1ccc([B-]2(c3ccccc3)[NH2+]CCO2)cc1 | 22.9 | 24.5 | 20.7 | 11.9 | IC50 [10]: 22 µM |

| Compound | IC50 [1] [µM] | IC50 [2] [µM] | IC50 [3] [µM] | IC50 [4] [µM] | other results |
| --- | --- | --- | --- | --- | --- |
| c1ccc([B-]2(c3ccccc3)OC[C@@H]3CCC[NH+]32)cc1 (stereo partly specified) | 8.9 | 28 | 18.8 | 10.2 | – |
| Cc1ccc([B-]2(c3ccccc3)[NH2+]CCO2)cc1 (stereo unspecified) | 8.6 | 12.9 | 18.9 | 2.7 | – |
| Fc1ccc([B-]2(c3ccc(F)cc3)[NH2+]CCO2)cc1 | 9 | 14.2 | 17 | 5.9 | – |
| O=C1C[NH2+][B-](c2ccccc2)(c2ccccc2)O1 | 38.6 | 30.6 | 12.9 | 11 | Stability [11]: Stable |
| c1ccc([B-]2(c3ccccc3)Oc3cccc4ccc[n+]2c34)cc1 | – | – | – | – | inhibition [5]: inactive; inhibition [6]: inactive; inhibition [7]: inactive; inhibition [8]: inactive |
| c1ccc([B-]2(c3ccccc3)OC[C@H]3CCC[NH+]32)cc1 (stereo partly specified) | 8 | 30.6 | 18.5 | 10.1 | – |
| COc1ccccc1B(O)c1ccccc1OC | 13.2 | > 500 | > 500 | 11.8 | – |
| OB(c1ccccc1)c1ccccc1 [DIPHENYL BORINIC ACID] | 9.8 | 31.5 | 19.1 | 8.7 | – |
| COc1ccccc1[B-]1(c2ccccc2OC)[NH2+]CCO1 | 11.6 | 412 | > 500 | 10.5 | – |
| NCCOC(c1ccccc1)c1ccccc1 | 106 | > 500 | 159 | 184.2 | – |
| Cc1ccc([B-]2(c3ccccc3)[NH2+]CCO2)s1 (stereo unspecified) | 30.9 | 10 | 12.3 | 25.2 | Ratio IC50 [12]: 2.5 |
| Cc1ccc([B-]2(c3ccc(C)cc3)[NH2+]CCO2)cc1 | 1.6 | 17.1 | 14.4 | 7.4 | – |
| O=C1O[B-](c2ccccc2)(c2ccccc2)[NH2+][C@H]1Cc1c[nH]c2ccccc12 | 6.9 | – | – | 14.7 | inhibition [7]: inactive; inhibition [8]: inactive |
| COc1ccc([B-]2(c3ccc(OC)cc3)[NH2+]CCO2)cc1 | 12.4 | 89.8 | > 100 | 25.8 | – |
| O=C1O[B-](c2ccccc2)(c2ccccc2)[NH2+][C@H]1CO | 40.5 | 20.2 | 36.6 | 9.8 | Stability [11]: Stable |
| Cc1ccccc1[B-]1(c2ccccc2)[NH2+]CCO1 (stereo unspecified) | 10 | 67.9 | 31.1 | 9.9 | – |
| OB(c1ccccc1)c1ccc(C(F)(F)F)cc1 | – | 12.5 | 11.3 | – | – |
| C[N+]1(C)CCO[B-]1(c1ccccc1)c1ccccc1 | 8.9 | 19.8 | 63.6 | 5.1 | – |
| c1ccc([B-]2(c3cccnc3)[NH2+]CCO2)cc1 (stereo unspecified) | – | – | – | – | inhibition [5]: inactive; inhibition [6]: inactive; inhibition [7]: inactive; inhibition [8]: inactive |
| OB(O)O | – | – | – | – | inhibition [5]: inactive; inhibition [6]: inactive; inhibition [7]: inactive; inhibition [8]: inactive |
| c1ccc(OB(Oc2ccccc2)Oc2ccccc2)cc1 | – | – | – | – | inhibition [5]: inactive; inhibition [6]: inactive; inhibition [7]: inactive; inhibition [8]: inactive |
